Data set [1] addresses T1, Orexin/Hypocretin receptor type 1 (Homo sapiens, UniProt O43613).
T1 sequence (O43613 whole entry): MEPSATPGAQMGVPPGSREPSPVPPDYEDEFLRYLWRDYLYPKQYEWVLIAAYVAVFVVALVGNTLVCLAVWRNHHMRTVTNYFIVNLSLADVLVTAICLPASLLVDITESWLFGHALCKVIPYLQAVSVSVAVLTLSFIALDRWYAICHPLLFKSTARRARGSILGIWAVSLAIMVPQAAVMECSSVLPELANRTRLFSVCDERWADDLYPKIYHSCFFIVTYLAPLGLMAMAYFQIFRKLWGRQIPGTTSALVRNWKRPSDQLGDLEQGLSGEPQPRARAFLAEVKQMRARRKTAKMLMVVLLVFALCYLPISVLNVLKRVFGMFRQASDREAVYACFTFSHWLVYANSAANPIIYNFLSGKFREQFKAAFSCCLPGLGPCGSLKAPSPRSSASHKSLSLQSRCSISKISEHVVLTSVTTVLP
Put plainly: Binding affinity to human […].

In a further data set the target is T2, Orexin receptor type 2 (Homo sapiens, UniProt O43614).
T2 sequence (O43614 whole entry): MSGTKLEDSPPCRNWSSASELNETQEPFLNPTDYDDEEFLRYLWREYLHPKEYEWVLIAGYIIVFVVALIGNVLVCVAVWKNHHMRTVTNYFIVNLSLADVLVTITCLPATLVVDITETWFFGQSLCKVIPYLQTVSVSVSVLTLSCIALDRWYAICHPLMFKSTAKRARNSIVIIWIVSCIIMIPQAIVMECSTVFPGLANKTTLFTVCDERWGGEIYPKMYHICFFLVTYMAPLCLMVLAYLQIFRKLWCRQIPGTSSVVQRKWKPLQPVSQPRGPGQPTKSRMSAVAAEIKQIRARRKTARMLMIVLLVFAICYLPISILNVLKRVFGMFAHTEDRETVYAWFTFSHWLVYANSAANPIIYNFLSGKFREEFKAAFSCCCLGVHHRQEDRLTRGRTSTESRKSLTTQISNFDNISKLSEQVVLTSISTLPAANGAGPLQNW
As to the kind of experiment: Binding affinity to human OX2R.

Data set [2] is described as follows: Stability in human liver microsomes assessed as extraction ratio. The data set is classed as ADME, Microsome. The note with it: read-out: ERH. The method, boiled down: (§1)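 Metabolic stability in human or rat liver microsomes, expressed as extraction ratios.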
Data set [3] can be described thus: Stability in rat liver microsomes assessed as extraction ratio. The data set is classed as ADME, Microsome. The note with it: read-out: ERH. The method, boiled down: as §1
A general note: Liver microsomes are a subcellular fraction often used to study metabolism.

Data set [4] in a line: Ex vivo receptor occupancy at OX1R in Sprague-Dawley rat brain tenia tecta using [3H]SB-674042 labelling at 10 mg/kg, po measured after 2 hrs by autoradiography. The data set is classed as functional. The method, boiled down:
(§2)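 Rats received a single oral dose, and OX1R occupancy was measured by ex vivo binding autoradiography in brain tenia tecta sections at 0.5, 2 and 6 h after dosing. Occupancy is expressed as percent. Brain and plasma drug levels (ng/mL) were also sampled at the 0.5 h time point.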

Data set [5] in a line: Drug concentration in Sprague-Dawley rat plasma at 10 mg/kg, po after 0.5 hrs by LC-MS/MS analysis. The data set is classed as ADME, organism-based. The method, boiled down: (§3)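 Brain and plasma levels (ng/mL) sampled 0.5 h after oral dosing at 10 or 30 mg/kg, alongside the ex vivo tenia tecta occupancy study.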
Data set [6] can be described thus: Ex vivo receptor occupancy at OX1R in Sprague-Dawley rat brain tenia tecta using [3H]SB-674042 labelling at 10 mg/kg, po measured after 0.5 hrs by autoradiography. The data set is classed as functional. The method, boiled down: as §2
The nature of data set [7]: Ex vivo receptor occupancy at OX1R in Sprague-Dawley rat brain tenia tecta using [3H]SB-674042 labelling at 10 mg/kg, po measured after 6 hrs by autoradiography. In kind it is functional. The method, boiled down:
as §2

The nature of data set [8]: Drug concentration in Sprague-Dawley rat brain at 10 mg/kg, po after 0.5 hrs by LC-MS/MS analysis. In kind it is ADME, organism-based. The note with it: read-out: Ct. The method, boiled down:
as §3

Data set [9] is described as follows: Ex vivo receptor occupancy at OX1R in Sprague-Dawley rat brain tenia tecta using [3H]SB-674042 labelling at 30 mg/kg, po measured after 2 hrs by autoradiography. The data set is classed as functional. The method, boiled down:
(§4)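 Ex vivo OX1R binding autoradiography in rat tenia tecta after a 30 mg/kg po dose; percent occupancy read at 0.5 and 2 h.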

The nature of data set [10]: Ex vivo receptor occupancy at OX1R in Sprague-Dawley rat brain tenia tecta using [3H]SB-674042 labelling at 30 mg/kg, po measured after 0.5 hrs by autoradiography. In kind it is functional. The method, boiled down:
as §4

Data set [11] is described as follows: Drug concentration in Sprague-Dawley rat brain at 30 mg/kg, po after 0.5 hrs by LC-MS/MS analysis. In kind it is ADME, organism-based. The note with it: read-out: Ct. The procedure, abridged: as §3
The nature of data set [12]: Drug concentration in Sprague-Dawley rat plasma at 30 mg/kg, po after 0.5 hrs by LC-MS/MS analysis. In kind it is ADME, organism-based. The method, boiled down:
as §3

In the case of `O=C(c1ccccc1-n1nccn1)N1C2CCC1C(Oc1ccc(C(F)(F)F)cn1)C2` (racemic), the inhibitory constant (Ki) in data set [1] stood at 130 nM; on Orexin receptor type 2, 2700 nM.

For the compound `O=C(c1ccccc1-n1nccn1)N1C2CCC1C(Nc1cnc(C(F)(F)F)cn1)C2` (racemic), the hepatic extraction ratio in data set [2] came to 0.36; in data set [3], 0.55. In addition, the inhibitory constant (Ki) in data set [1] worked out at 62 nM; at Orexin receptor type 2, 1250 nM.

For `O=C(c1ccccc1-n1nccn1)N1[C@@H]2CC[C@H]1[C@H](Nc1cnc(C(F)(F)F)cn1)C2`, the hepatic extraction ratio in data set [2] was less than 0.3; in data set [3] it was 0.31. Besides, the inhibitory constant (Ki) in data set [1] came out at 30 nM; at Orexin receptor type 2, 770 nM.

On to `O=C(c1cccn2ccnc12)N1CCC(F)(F)[C@@H](Oc2ccc3ccccc3n2)C1`, for which the Ki in [1] worked out at 1.8 nM; on Orexin receptor type 2, 1010 nM.

In the case of `O=C(c1cc(F)ccc1-n1nccn1)N1C2CCC1C(COc1ccc(F)cn1)C2` (racemic), the hepatic extraction ratio in data set [2] was found to be 0.81; in data set [3], 0.8. The inhibition constant Ki in data set [1] was 59 nM; at Orexin receptor type 2 it was 200 nM.

With `Cc1ccc(-c2ncccn2)c(C(=O)N2C3CCC2C(COc2ccc(F)cn2)C3)c1` (racemic), the hepatic extraction ratio turned out to be 0.91 in data set [2] and 0.89 in data set [3]. Further, the Ki was 8.7 nM in [1] and 40 nM at Orexin receptor type 2.

As to `Cc1ccc(-c2ncccn2)c(C(=O)N2[C@@H]3CC[C@H]2[C@H](COc2ccccn2)C3)n1`, the values for the hepatic extraction ratio in [2] and in data set [3] were 0.61 and 0.82, respectively. Moreover, the inhibitory constant (Ki) in [1] was 19 nM; at Orexin receptor type 2 it was 230 nM.

`Cc1ccc(-n2nccn2)c(C(=O)N2C3CCC2C(COc2ccc(C(F)(F)F)cn2)C3)n1` (racemic): the Ki was determined as 500 nM in data set [1] and 420 nM on Orexin receptor type 2.

Turning to `O=C(c1cccc(F)c1-c1ncccn1)N1[C@@H]2CC[C@H]1[C@H](Nc1ccc(C(F)(F)F)cn1)C2`, the Activity in data set [4] came out at 69%; in data set [6] it was 70%; in data set [7], 21%. Besides, the concentration at 0.5 h in data set [5] worked out at 586 ng/mL; in [8] it was 72 ng/mL. In addition, the figures for the hepatic extraction ratio in data set [2] and in data set [3] were 0.75 and 0.82, respectively.

As for `O=C(c1ccc(F)cc1-c1ncccn1)N1[C@@H]2CC[C@H]1[C@H](Nc1cnc(C(F)(F)F)cn1)C2`, the Activity in data set [9] worked out at 17%; in [10] it was 75%. For the same compound, the hepatic extraction ratio amounted to 0.81 in data set [2] and 0.76 in data set [3]. Moreover, the results for the concentration at 0.5 h in data set [11] and in [12] were 37 ng/mL and 257 ng/mL, respectively. The Ki in data set [1] turned out to be 61 nM; on Orexin receptor type 2, 1700 nM.

With `O=C(c1ccccc1-n1nccn1)N1C2CCC1C(Nc1ccc(C(F)(F)F)cn1)C2` (racemic), the hepatic extraction ratio in data set [2] turned out to be 0.69; in data set [3], 0.87. In addition, the figures for the inhibitory constant (Ki) (in data set [1]; on Orexin receptor type 2) were 52 nM and 1400 nM, respectively.

In the case of `O=C(c1cc(F)ccc1-c1ncccn1)N1[C@@H]2CC[C@H]1[C@H](Nc1cnc(C(F)(F)F)cn1)C2`, the Ki was 65 nM in data set [1] and 730 nM on Orexin receptor type 2.

Turning to `O=C(c1cccc(F)c1-c1ncccn1)N1[C@@H]2CC[C@H]1[C@H](Nc1ncc(C(F)(F)F)cc1Cl)C2`, the hepatic extraction ratio stood at 0.61 in data set [2] and 0.83 in data set [3]. Further, the Ki in data set [1] came to 14 nM; at Orexin receptor type 2 it was 540 nM.

Take `O=C(c1nccc2[nH]cnc12)N1CCC(F)(F)[C@@H](Oc2ccc3ccccc3n2)C1`: the Ki in data set [1] came out at 5.2 nM.

Consider `Cc1ccc(-n2nccn2)c(C(=O)N2[C@@H]3CC[C@H]2[C@H](COc2ccc(F)cn2)C3)n1`, for which the Activity in [9] was 30%; in [10], 50%. In addition, the concentration at 0.5 h was found to be 313 ng/mL in [11] and 930 ng/mL in data set [12].

`COc1ccc(C[C@H]2c3cc(OC)c(OC)cc3CCN2[C@@H](C(=O)NC(C)C)c2ccccc2)cc1OC` yielded a Ki in [1] of 6 nM.

With `Cc1ccc(-n2nccn2)c(C(=O)N2C3CCC2C(COc2ccc(F)cn2)C3)c1` (racemic), the Activity in data set [9] was determined as 43%; in data set [10] it was 49%. Besides, the concentration at 0.5 h in data set [11] came to 16 ng/mL; in data set [12], 55 ng/mL. At Orexin receptor type 2, this compound displayed an inhibition constant (Ki) of 72 nM.

Consider `O=C(c1cc(F)ccc1-c1ncccn1)N1C2CCC1C(COc1ccc(F)cn1)C2` (racemic), for which the values for the hepatic extraction ratio in [2] and in data set [3] were 0.81 and 0.76, respectively. For the same compound, the Ki in data set [1] was found to be 41 nM; at Orexin receptor type 2, 160 nM.

As to `O=C(c1ccccc1-n1nccn1)N1C2CCC1C(Nc1ncc(C(F)(F)F)cn1)C2` (racemic), the Ki in [1] is 180 nM. That is a sub-micromolar value.

With `Cc1ccc(-n2nccn2)c(C(=O)N2C3CCC2C(Nc2ccc(C(F)(F)F)cn2)C3)n1` (racemic), the hepatic extraction ratio in data set [2] was 0.93; in data set [3] it was more than 0.92. The Ki in [1] is 75 nM.

Turning to `O=C(c1ccccc1-c1cccs1)N1C2CCC1C(COc1ccc(F)cn1)C2` (racemic), the hepatic extraction ratio in data set [2] is more than 0.95; in data set [3], more than 0.92. In addition, at Orexin receptor type 2, the inhibition constant (Ki) was 13 nM.

`O=C(c1cccc(F)c1-c1ncccn1)N1C2CCC1C(Oc1cnc(C(F)(F)F)cn1)C2` (racemic): the inhibition constant (Ki) in [1] was found to be 100 nM; on Orexin receptor type 2 it was 5500 nM.

Take `O=C(c1c(F)cccc1-c1ncccn1)N1[C@@H]2CC[C@H]1[C@H](Nc1cnc(C(F)(F)F)cn1)C2`: the Activity in data set [4] turned out to be 43%; in data set [6], 51%; in data set [7], 29%. Besides, the results for the concentration at 0.5 h in data set [5] and in data set [8] were 1600 ng/mL and 654 ng/mL, respectively. The compound also displayed a Ki on Orexin receptor type 2 of 560 nM.

`Cc1ccc(-n2nccn2)c(C(=O)N2[C@@H]3CC[C@H]2[C@H](COc2ccccn2)C3)n1`: the Activity in [9] came to 20%; in [10], 50%. The results for the concentration at 0.5 h in data set [11] and in data set [12] were 8 ng/mL and 118 ng/mL, respectively.

With `O=C(c1cccc(F)c1-c1ncccn1)N1C2CCC1C(Oc1ccc(C(F)(F)F)cn1)C2` (racemic), the Ki in data set [1] is 130 nM; on Orexin receptor type 2, more than 10000 nM.

Usually Ki stands for a measure of affinity in units of concentration, obtained from inhibition or displacement. Low readings indicate tighter binding, high ones weaker binding.

(Values after ChEMBL document CHEMBL4725448, “Substituted Azabicyclo[2.2.1]heptanes as Selective Orexin-1 Antagonists: Discovery of JNJ-54717793” (ACS Med Chem Lett, 2020).)
